Test [1] in a line: Immunomodulatory activity in whole blood assessed as inhibition of luminol-induced oxidative burst by chemiluminescence assay. It is filed as functional, tissue-based. The method in brief: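 Whole blood diluted 1:200 in HBSS with Ca2+ and Mg2+, preincubated 30 min with compounds at 3.1-50 µg/mL. Then serum-opsonized zymosan (20 mg/mL as added) and luminol ([…] as added) were added, and the final volume brought to 0.2 mL with HBSS++. HBSS++ alone served as control. Luminol-enhanced chemiluminescence measured, giving IC50.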

Test [2] concerns Neutrophil. As to the kind of experiment: Immunomodulatory activity in polymorphoneutrophils assessed as inhibition of luminol-induced oxidative burst by chemiluminescence assay. The class given is functional, cell-based. The method in brief: (§1)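 Luminol-enhanced chemiluminescence on isolated neutrophils (1 × 10^7) in HBSS with Ca2+ and Mg2+. Cells preincubated 30 min with compounds at 3.1-50 µg/mL. Burst triggered with serum-opsonized zymosan (20 mg/mL as added), followed by luminol ([…] as added). Final volume adjusted to 0.2 mL with HBSS++, which also served as control. Read-out is IC50.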

Test [3] relates to Neutrophil. Description: Immunomodulatory activity in polymorphoneutrophils assessed as inhibition of zymosan-activated oxidative burst by chemiluminescence assay. The class given is functional, cell-based. The method in brief: as §1
The subject of test [4] is Neutrophil. Description: Immunomodulatory activity in polymorphoneutrophils assessed as inhibition of PMA-activated oxidative burst by chemiluminescence assay. It is filed as functional, cell-based.
The subject of another test is A549. Description: Cytotoxicity against human A549 cells by SRB assay. The class given is functional, cell-based. Put shortly:
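A549 lung adenocarcinoma cells, freshly trypsinized, seeded at 1 × 10^4 cells per well. Compounds added from a DMSO-diluted stock. Cultured 3 days, then attached cells stained with sulforhodamine B and dye solubilized in DMSO. Absorbance read at 550 nm. IC50 is the concentration reducing cell growth by 50%. Cisplatin served as positive control.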

Active and inactive are the calls of the source. The calls are words filed in the database; no cut-off is given here. A value given as a limit tells only on which side of the number the result lay.

In the case of `COc1c2cc3c(cc2nc2occc12)O[C@@H](C(C)(C)O)CO3` [QUINOSUAVEOLINE B], the results for the IC50 (in test [1]; in the test on Neutrophil [2]) were 56.8 µM and 14.5 µM, respectively. Besides, the Activity entry with Neutrophil [3] is “Dose-dependent effect”. For the same compound, in the test with Neutrophil [4], the outcome was inactive.
In the case of `COc1ccc2c(OC)c3ccoc3nc2c1OC` [SKIMMIANINE], the 50% inhibitory concentration (IC50) in test [1] is 51.3 µM; in the test on Neutrophil [2], 35.5 µM; in the test with A549, greater than 10 µM. Moreover, the Activity entry in the test with Neutrophil [3] is “Dose-dependent effect”. For the same compound, the outcome with Neutrophil [4] was inactive.
On to `O=c1c2ccc(O)cc2nc2n1CCc1c-2[nH]c2ccccc12` [ORISUAVEOLINE A], for which the IC50 with A549 is greater than 10 µM.
As to `COc1ccc2c(=O)n3c(nc2c1)-c1[nH]c2ccccc2c1CC3`, the IC50 was 48.8 µM in test [1], 27.4 µM with Neutrophil [2] and greater than 10 µM in the test with A549. The Activity entry in the test with Neutrophil [3] is “Dose-dependent effect”. Also, in the test on Neutrophil [4], the result was inactive.
On to `COc1cc2nc3occc3c(OC)c2cc1OC` [KOKUSAGININE], for which the IC50 in test [1] is 74.9 µM; in the test with Neutrophil [2] it was 61.8 µM. The Activity result with Neutrophil [3] was “Dose-dependent effect”. For the same compound, in the test on Neutrophil [4], the result was inactive.
For `CC1(C)O[C@H]2CC(=O)OC[C@]23[C@H]2CC[C@@]4(C)[C@H](c5ccoc5)OC(=O)[C@H]5O[C@]54[C@]2(C)C(=O)C[C@@H]13` [LIMONIN], the IC50 in test [1] turned out to be 26.1 µM; with Neutrophil [2] it was 38.2 µM. Moreover, the Activity entry with Neutrophil [3] is “Dose-dependent effect”. Besides, the outcome with Neutrophil [4] was inactive.
The matching figures for `COc1ccc2c(=O)n3c(nc2c1)-c1[nH]c2cc4c(cc2c1CC3)OCO4` [ORISUAVEOLINE B]: 31.8 µM, 22.4 µM, “Dose-dependent effect” and “inactive”.
On to `COc1c2c(cc3nc4occc4c(OC)c13)OCO2`, for which, in the test with A549, the IC50 amounted to 7.9 µM.
In turn, `COc1c2ccoc2nc2c(OC)c3c(cc12)OCO3` [FLINDERSIAMINE] returned an IC50 with A549 of 8.9 µM.
In the test on A549, `COc1c2cc3c(cc2nc2occc12)OCO3` [MACULINE] registered an IC50 of 9.5 µM.
For `COc1c2ccoc2nc2c(O)c3c(c(CC=C(C)C)c12)OCO3` [TECLEAVERDOORNINE], the IC50 in test [1] was 54.4 µM; in the test on Neutrophil [2], 21.2 µM. Besides, the Activity entry in the test on Neutrophil [3] is “Dose-dependent effect”. In addition, in the test with Neutrophil [4], the result was inactive.
Regarding `CC(C)Cc1ccc(C(C)C(=O)O)cc1` (stereo unspecified) [IBUPROFEN], the figures for the IC50 (in test [1]; with Neutrophil [2]) were 54.3 µM and 12.1 µM, respectively.
